Laboratory results as given in paper PMC5498144 (BMB Reports, 2017).

Key:
[1] = molecular target: T1, PTPN2 (Homo sapiens, UniProt P17706); test: DARTS assay; format: binding; details: 1 μM pretreatment 20 min, then trypsin on ice; PTPN2/trypsin 100:1
T1 sequence (P17706 1-415): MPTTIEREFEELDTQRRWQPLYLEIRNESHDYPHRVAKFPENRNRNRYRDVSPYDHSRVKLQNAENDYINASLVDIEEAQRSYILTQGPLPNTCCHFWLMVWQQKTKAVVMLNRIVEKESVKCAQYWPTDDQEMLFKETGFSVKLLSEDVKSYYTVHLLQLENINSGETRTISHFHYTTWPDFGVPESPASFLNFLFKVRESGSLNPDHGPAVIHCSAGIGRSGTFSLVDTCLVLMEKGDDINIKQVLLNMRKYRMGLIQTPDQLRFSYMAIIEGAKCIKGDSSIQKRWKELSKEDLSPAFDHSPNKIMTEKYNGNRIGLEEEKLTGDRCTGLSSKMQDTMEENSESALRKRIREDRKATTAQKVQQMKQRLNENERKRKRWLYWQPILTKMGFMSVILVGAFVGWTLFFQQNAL

[2] = molecular target: T2, CD45 (Homo sapiens, UniProt P08575); test: In vitro phosphatase assay with OMFP as substrate; format: biochemical
T2 sequence (P08575 653-912 limits assumed): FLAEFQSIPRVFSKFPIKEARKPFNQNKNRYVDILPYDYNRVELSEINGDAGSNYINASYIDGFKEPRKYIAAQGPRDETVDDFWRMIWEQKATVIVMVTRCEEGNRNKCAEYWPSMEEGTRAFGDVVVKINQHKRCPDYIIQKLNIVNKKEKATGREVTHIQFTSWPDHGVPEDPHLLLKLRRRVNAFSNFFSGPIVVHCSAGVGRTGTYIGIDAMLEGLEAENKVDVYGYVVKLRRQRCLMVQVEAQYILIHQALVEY
Method in brief: (§1)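 His-tagged human PTPs expressed in E. coli BL21(DE3)-RIL (1 mM IPTG, 37°C, 3 h) and Ni-NTA purified. 100 nM enzyme in 30 mM Tris-HCl pH 7.0, 75 mM NaCl, 1 mM EDTA, 0.4 mM DTT, 0.132% BSA, 1% DMSO final. Test compound (water-dissolved; 0, 5, 10 μM) present; started with 100 μM OMFP; 30 min at 37°C. Fluorescence ex 495/em 535 nm; triplicates; IC50 by curve fitting.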

[3] = molecular target: PTEN (Homo sapiens, UniProt P60484); test: In vitro phosphatase assay with OMFP as substrate; format: biochemical
PTEN, sequence (P60484 whole entry, species assumed): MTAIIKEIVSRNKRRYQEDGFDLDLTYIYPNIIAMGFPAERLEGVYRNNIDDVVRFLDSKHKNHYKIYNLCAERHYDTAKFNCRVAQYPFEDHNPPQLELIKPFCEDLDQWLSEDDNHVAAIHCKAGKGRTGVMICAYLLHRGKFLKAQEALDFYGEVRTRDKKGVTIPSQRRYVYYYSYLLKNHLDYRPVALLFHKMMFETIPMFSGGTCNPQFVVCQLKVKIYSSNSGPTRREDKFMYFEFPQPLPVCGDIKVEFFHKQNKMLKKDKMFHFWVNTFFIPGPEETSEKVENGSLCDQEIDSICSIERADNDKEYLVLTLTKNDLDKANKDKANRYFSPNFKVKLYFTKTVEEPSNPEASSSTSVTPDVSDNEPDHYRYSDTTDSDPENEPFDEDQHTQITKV
Method in brief: as §1

[4] = molecular target: DUSP3 (Homo sapiens, UniProt P51452); test: In vitro phosphatase assay with OMFP as substrate; format: biochemical
DUSP3, sequence (P51452 whole entry, species assumed): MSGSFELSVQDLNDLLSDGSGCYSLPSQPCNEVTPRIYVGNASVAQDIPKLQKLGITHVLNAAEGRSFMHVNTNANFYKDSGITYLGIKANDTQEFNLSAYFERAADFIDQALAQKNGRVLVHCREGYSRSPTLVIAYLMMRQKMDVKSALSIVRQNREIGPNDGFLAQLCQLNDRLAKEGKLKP
Method in brief: as §1

[5] = molecular target: T3, DUSP18 (Homo sapiens, UniProt Q8NEJ0); test: In vitro phosphatase assay with OMFP as substrate; format: biochemical
T3 sequence (Q8NEJ0 1-188): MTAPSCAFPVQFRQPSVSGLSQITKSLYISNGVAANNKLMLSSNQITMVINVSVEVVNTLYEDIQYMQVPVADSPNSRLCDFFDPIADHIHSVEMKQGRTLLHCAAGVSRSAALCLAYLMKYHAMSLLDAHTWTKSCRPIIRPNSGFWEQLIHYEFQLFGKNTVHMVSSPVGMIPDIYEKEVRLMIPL
Method in brief: as §1

[6] = molecular target: T4, DUSP23 (Homo sapiens, UniProt Q9BVJ7); test: In vitro phosphatase assay with OMFP as substrate; format: biochemical
T4 sequence (Q9BVJ7 1-150): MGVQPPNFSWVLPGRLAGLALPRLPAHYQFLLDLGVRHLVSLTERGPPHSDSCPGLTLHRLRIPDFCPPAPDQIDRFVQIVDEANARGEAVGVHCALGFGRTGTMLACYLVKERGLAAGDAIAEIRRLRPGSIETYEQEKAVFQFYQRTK
Method in brief: as §1

[7] = molecular target: T5, Cdc25B (Homo sapiens, UniProt P30305); test: In vitro phosphatase assay with OMFP as substrate; format: biochemical
T5 sequence (P30305 1-580): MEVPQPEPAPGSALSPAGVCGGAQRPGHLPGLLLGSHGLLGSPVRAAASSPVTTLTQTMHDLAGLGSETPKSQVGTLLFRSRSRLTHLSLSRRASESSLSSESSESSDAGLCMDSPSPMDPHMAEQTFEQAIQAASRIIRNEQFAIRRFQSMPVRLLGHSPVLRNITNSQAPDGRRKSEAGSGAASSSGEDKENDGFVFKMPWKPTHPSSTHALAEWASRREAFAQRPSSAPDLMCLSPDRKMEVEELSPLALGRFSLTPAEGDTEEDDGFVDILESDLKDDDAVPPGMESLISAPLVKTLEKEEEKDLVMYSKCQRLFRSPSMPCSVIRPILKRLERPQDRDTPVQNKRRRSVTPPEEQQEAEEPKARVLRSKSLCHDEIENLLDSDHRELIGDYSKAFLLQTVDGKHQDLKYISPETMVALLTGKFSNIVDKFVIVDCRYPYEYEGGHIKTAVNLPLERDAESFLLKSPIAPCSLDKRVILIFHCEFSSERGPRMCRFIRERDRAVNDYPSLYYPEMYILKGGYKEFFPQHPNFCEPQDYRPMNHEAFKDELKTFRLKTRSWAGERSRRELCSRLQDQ
Method in brief: as §1

[8] = molecular target: T6, DUSP8 (Homo sapiens, UniProt Q13202); test: In vitro phosphatase assay with OMFP as substrate; format: biochemical
T6 sequence (Q13202 1-625): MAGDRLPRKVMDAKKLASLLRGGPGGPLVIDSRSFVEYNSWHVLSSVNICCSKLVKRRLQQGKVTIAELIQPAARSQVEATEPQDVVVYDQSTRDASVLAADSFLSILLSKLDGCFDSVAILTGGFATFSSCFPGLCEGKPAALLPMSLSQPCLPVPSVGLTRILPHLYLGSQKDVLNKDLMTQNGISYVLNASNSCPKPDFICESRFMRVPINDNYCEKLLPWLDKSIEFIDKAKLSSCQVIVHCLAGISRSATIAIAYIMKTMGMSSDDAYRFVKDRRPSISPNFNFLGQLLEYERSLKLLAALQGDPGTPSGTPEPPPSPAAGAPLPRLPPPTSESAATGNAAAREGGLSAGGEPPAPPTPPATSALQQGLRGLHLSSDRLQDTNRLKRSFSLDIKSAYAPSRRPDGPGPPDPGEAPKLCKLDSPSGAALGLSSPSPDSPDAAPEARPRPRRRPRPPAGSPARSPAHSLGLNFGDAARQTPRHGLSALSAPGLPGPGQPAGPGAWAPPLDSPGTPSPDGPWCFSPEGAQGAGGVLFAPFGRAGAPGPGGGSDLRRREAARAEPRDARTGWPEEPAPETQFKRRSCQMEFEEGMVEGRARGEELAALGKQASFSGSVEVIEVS
Method in brief: as §1

[9] = molecular target: T7, SSH3 (Homo sapiens, UniProt Q8TE77); test: In vitro phosphatase assay with OMFP as substrate; format: biochemical
T7 sequence (Q8TE77 1-659): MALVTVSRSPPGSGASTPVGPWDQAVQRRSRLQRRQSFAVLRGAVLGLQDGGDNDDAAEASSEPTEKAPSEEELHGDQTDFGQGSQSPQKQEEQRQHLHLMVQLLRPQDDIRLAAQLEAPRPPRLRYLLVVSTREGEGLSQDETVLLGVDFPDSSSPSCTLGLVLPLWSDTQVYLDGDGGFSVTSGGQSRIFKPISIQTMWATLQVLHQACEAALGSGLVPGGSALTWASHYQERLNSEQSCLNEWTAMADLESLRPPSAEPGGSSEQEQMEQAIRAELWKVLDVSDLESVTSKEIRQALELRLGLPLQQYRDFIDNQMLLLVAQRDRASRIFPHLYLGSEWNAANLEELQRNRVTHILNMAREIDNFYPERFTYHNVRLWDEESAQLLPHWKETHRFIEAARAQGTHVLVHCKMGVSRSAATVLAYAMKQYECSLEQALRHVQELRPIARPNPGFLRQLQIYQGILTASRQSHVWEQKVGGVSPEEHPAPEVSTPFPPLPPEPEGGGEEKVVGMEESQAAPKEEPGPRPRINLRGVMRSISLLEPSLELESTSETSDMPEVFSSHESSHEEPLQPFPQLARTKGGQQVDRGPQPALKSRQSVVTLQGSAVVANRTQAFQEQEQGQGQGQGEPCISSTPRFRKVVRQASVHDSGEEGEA
Method in brief: as §1

[10] = molecular target: T8, Laforin (Homo sapiens, UniProt O95278); test: In vitro phosphatase assay with OMFP as substrate; format: biochemical
T8 sequence (O95278 1-331): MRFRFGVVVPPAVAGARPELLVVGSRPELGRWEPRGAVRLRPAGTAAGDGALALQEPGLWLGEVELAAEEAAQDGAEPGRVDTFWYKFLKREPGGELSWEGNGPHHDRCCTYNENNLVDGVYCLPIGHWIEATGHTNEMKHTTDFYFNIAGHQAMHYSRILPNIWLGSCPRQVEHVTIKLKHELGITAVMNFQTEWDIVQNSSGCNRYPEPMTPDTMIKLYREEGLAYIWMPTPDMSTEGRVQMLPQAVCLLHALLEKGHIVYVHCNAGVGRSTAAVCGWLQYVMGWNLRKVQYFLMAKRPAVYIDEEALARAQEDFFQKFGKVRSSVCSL
Method in brief: as §1

[11] = molecular target: T1, PTPN2; test: Kinetic analysis; format: biochemical
[12] = system: HEK 293 cells; test: Cell viability assay; format: cell-based, human; details: 6 h, up to 1.5 μM (tested 1, 1.5, 2, 3 μM)
Method in brief: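 HEK 293 cells grown in DMEM with 10% FBS and 1% penicillin/streptomycin under 5% CO2. Seeded at 1.5 × 10^6 cells/well and left overnight, then exposed to test compound (1, 1.5, 2, 3 μM) for 6 h. Water-soluble tetrazolium reagent added for 1 h at 37°C; absorbance read at 450 nm against a 650 nm reference. Mean ± SEM of three independent experiments; Student's t-test versus untreated.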

[13] = system: PTPN2-mediated dephosphorylation of STAT3 at Tyr-705; format: cell-based, human; details: HEK 293 cells with FLAG-PTPN2, 1.5 μM 6 h, then IL-6 10 ng/ml 30 min
Method in brief: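 HEK 293 cells transfected with FLAG-PTPN2 wild type or catalytically dead C216S plasmid using polyethylenimine. After 42 h, treated with test compound (1.5 μM) for 6 h, then IL-6 (10 ng/ml) for 30 min. Cells lysed in PTP lysis buffer. Immunoblots probed for phospho-STAT3 Tyr-705 and total STAT3, detected by ECL and quantified by densitometry relative to the IL-6-stimulated group.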

SMILES | Proteolysis of PTPN2 by trypsin (DARTS) [1] | IC50 [2] [µM] | IC50 [3] [µM] | IC50 [4] [µM] | IC50 [5] [µM] | IC50 [6] [µM] | IC50 [7] [µM] | IC50 [8] [µM] | IC50 [9] [µM] | IC50 [10] [µM] | Ki [11] [µM] | Cytotoxic effects (cell viability) [12] | PTPN2-mediated dephosphorylation of STAT3 at Tyr-705 [13]
O=S(=O)(F)Cc1ccccc1 [PMSF, phenylmethylsulfonyl fluoride] | decreased |  |  |  |  |  |  |  |  |  |  |  | 
CC(C)(C)C(=O)Nc1ccc2c(c1)C(=O)C(=O)c1ccccc1-2 [PTP inhibitor XIX, N-[9, 10-dioxo-9, 10-dihydro-phenanthren-2-yl]-2,2-dimethyl-propionamide] |  | 0.86 ± 0.03 | 1.78 ± 0.34 | > 50 | > 50 | > 50 | > 50 | > 50 | > 50 | > 100 | 0.76 ± 0.08 | no apparent cytotoxic effects | inhibited
